Activity calls are given as the source filed them. Cut-off read from the data, not from the text of the source, unless noted: active = inhibition above about 30%; inactive = the rest.
Assays:
[1] = reducers of endogenous Her2 protein level, primary screen, SKBR3 breast tumor cells, AlphaScreen, ATP viability (AID 461;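 active = Her2 level under about 52% in both replicate screens, with viability over 70% of control, limit read from the data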;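 for Her2 level: lower value means less Her2 protein in the cells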;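 for viability: percent of carrier control wells set as 100% viability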); conditions: 18-24 h, measured here: SKBR3 viability, ATP luminescence, at 10 µM
[2] = molecular target: Receptor tyrosine-protein kinase erbB-2 (Homo sapiens) (UniProt P04626); experiment: as above; conditions: 18-24 h, at 10 µM, stronger effect = lower value
[3] = SK-BR-3 cell growth inhibitors, pilot screen, 24 h, human (AID 572;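 active = viability at or below 10% of carrier control in both of two separate runs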;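 note: compound exposure lasted between 18 and 24 h rather than exactly 24 h; 100% = carrier-treated control wells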); conditions: SK-BR-3 viability, CellTiter-Glo luminescence, at 10 µM, stronger effect = lower value
[4] = HUVEC growth inhibition – cell-based, human, primary screen (AID 575;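 active = viability at or below 30% in both replicate assays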;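 note: 100% = median of untreated cell wells with 0.1% DMSO on each plate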); conditions: HUVEC proliferation, CellTiter-Glo luminescence, 72 h; at 10 µM; stronger effect = lower value
Method in brief: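 System – primary HUVEC, no more than 12 passages · Medium – Low-serum (2% FBS) EBM, supplemented · Times – 72 h exposure, 37 °C, 5% CO2, 30 min RT equilibration · Measured by – luminescent ATP assay · Read-out – % viability relative to median vehicle-well signal on each plate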

[5] = growth inhibitors of H69AR lung tumor, primary screen, human, duplicate replicates (AID 580;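 active = viability at or under a set limit in both replicates, limit being median viability minus 3 SD, cut at about 48% in these data, passing the limit was not always enough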;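 note: 100% = mean luminescence of untreated wells and 0% = no signal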); conditions: H69AR lung tumor cells viability, ATP luminescence, 72 h; at 10 µM; stronger effect = lower value
[6] = reversal of MRP1-mediated doxorubicin resistance, pilot screen, H69AR cells, doxorubicin co-treatment (AID 601;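 active = viability loss from added drug above about 55%, and viability with drug at most 40%, in both replicates, limit read from the data, passing the limit was not always enough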); conditions: CellTiter-Glo, 72 h, at 10 µM; for differential viability (reversal): stronger effect = higher value
[7] = 384-well plate pilot, post-Golgi transport modulator project, inhibition of yeast transport mutant growth (AID 636; in the data active = inhibition above about 31%); conditions: absorbance 615 nm, about 18 h, stronger effect = higher value
[8] = growth suppression of yeast trafficking mutant, preliminary HTS, modulators of trafficking downstream of Golgi apparatus project, 1536-format plate, OD 615 nm (AID 637); conditions: yeast transport mutant growth, absorbance 615 nm, 18 h; stronger effect = higher value
[9] = H69AR cells + 2 uM doxorubicin, measured here: viability with 2 uM doxorubicin, stronger effect = lower value
[10] = H69AR cells, compound alone cytotoxicity

Receptor tyrosine-protein kinase erbB-2 (Homo sapiens), sequence (P04626 whole entry, looked up): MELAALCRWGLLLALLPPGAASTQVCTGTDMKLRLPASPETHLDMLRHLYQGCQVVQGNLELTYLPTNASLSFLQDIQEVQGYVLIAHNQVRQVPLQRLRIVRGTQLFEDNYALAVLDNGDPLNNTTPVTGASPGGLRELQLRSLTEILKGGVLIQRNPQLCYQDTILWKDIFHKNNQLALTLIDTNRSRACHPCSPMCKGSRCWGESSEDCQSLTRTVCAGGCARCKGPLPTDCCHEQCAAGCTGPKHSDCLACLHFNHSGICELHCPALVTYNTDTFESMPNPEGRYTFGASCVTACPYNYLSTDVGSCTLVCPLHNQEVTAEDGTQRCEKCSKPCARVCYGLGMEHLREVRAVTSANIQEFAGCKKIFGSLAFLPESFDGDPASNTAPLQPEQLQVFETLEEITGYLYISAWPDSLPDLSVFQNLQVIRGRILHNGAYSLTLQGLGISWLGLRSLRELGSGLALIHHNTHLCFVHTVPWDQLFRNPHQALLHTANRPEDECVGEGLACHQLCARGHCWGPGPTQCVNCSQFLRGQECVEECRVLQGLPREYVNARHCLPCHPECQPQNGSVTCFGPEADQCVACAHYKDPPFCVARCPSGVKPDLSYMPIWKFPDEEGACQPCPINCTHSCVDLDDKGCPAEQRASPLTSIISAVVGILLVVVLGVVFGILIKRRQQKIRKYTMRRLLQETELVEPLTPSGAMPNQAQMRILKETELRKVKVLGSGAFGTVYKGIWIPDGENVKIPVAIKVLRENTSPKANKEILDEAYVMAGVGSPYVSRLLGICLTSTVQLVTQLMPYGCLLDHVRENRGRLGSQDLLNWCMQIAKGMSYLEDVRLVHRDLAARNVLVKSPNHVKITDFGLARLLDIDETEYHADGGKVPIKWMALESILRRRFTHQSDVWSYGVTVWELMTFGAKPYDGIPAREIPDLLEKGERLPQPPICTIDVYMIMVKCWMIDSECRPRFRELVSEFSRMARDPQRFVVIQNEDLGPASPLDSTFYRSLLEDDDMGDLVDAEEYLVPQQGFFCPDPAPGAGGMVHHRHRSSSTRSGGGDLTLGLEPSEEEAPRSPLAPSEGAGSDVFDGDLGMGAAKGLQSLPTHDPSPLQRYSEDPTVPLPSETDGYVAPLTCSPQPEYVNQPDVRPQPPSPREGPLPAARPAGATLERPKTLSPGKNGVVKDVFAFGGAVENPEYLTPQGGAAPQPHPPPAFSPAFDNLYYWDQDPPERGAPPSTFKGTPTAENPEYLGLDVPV

Compound	viability [1] [%]	Her2 level [2]	viability [3]	viability [4]	viability [5]	differential viability (reversal) ([6]; H69AR cells + 2 uM doxorubicin)	viability [6, 9] [%]	viability [6, 10] [%]	inhibition [7]	inhibition [8]
CCS(=O)(=O)N1CCCC(C(=O)NCc2ccccc2Cl)C1 (stereo not given)	90	110% (inactive)	90% (inactive)	99.1% (inactive)	94.7% (inactive)	5.79% (inactive)	88.9	94.7	-7.6% (inactive)	-3.61% (inactive)
O=C(O)C1CC(=O)N(c2ccc(Br)cc2)C1 (stereo not given)	81.5	122% (inactive)	81.5% (inactive)	94.6% (inactive)	93.8% (inactive)	4.02% (inactive)	89.8	93.8	-6.05% (inactive)	-4.1% (inactive)
COCCn1nnnc1CN(CCCN1CCOCC1)Cc1cc2c(C)ccc(C)c2[nH]c1=O	85	124% (inactive)	85% (inactive)	98.5% (inactive)	68.7% (inactive)	-5.44% (inactive)	74.1	68.7	4.55% (inactive)	-7.33% (inactive)
O=C1OCCC1Sc1ncnc2sc3c(c12)CCC3 (stereo not given)	95.5	84.5% (inactive)	95.5% (inactive)	97.6% (inactive)	104% (inactive)	11.8% (inactive)	91.9	104	-4.67% (inactive)	-0.32% (inactive)
Cc1ccc(O)c(NC(=O)COc2cc(C)ccc2C)c1	93.5	89.5% (inactive)	93.5% (inactive)	77.7% (inactive)	89.4% (inactive)	5.4% (inactive)	84	89.4	-1.97% (inactive)	-10.3% (inactive)
Cc1c(C2Nc3ccccc3NC3=C2C(=O)CC(C)(C)C3)cnn1C (stereo not given)	112	107% (inactive)	112% (inactive)	93% (inactive)	89.2% (inactive)	0.765% (inactive)	88.4	89.2	-4.38% (inactive)	-5.87% (inactive)
COC(=O)C1C(=O)c2c([nH]c(C(=O)OCCOC(C)C)c2C)CC1C (stereo not given)	100	111% (inactive)	100% (inactive)	97.8% (inactive)	99.5% (inactive)	7.92% (inactive)	91.6	99.5	-2.11% (inactive)	-11.5% (inactive)
CCOc1ccccc1-n1c(SCC(=O)NCc2ccco2)nnc1-c1ccncc1	87	90% (inactive)	87% (inactive)	90.4% (inactive)	75.6% (inactive)	39.9% (inactive)	35.7	75.6	-7.47% (inactive)	-0.48% (inactive)
CCC(C)NC(=O)C1CCCN(S(=O)(=O)c2ccc(-n3cnnn3)cc2)C1 (stereo not given)	109	104% (inactive)	109% (inactive)	104% (inactive)	103% (inactive)	14.5% (inactive)	88.6	103	-2.97% (inactive)	-10% (inactive)
Cn1cnnc1SCC(=O)Nc1ccccc1Sc1ccccc1	107	91.5% (inactive)	107% (inactive)	113% (inactive)	98.8% (inactive)	8.32% (inactive)	90.4	98.8	-8.24% (inactive)	4.67% (inactive)
O=C(C1CCC1)N1CCc2cc(S(=O)(=O)Nc3ccc4c(c3)OCO4)ccc21	85.5	76% (inactive)	85.5% (inactive)	70.1% (inactive)	91.6% (inactive)	17.8% (inactive)	73.8	91.6	-6.27% (inactive)	-5.08% (inactive)
Cc1ccc(CCNC(=O)C2CCN(S(=O)(=O)c3ccc4c(c3)CCC(=O)N4)CC2)cc1	98.5	100% (inactive)	98.5% (inactive)	44.2% (inactive)	79.9% (inactive)	10.6% (inactive)	69.3	79.9	-0.67% (inactive)	-6.07% (inactive)
O=C(O)CCC1(C(=O)O)OCCc2ccccc21 (stereo not given)	112	83% (inactive)	112% (inactive)	107% (inactive)	97.5% (inactive)	7.12% (inactive)	90.3	97.5	-5.54% (inactive)	2.86% (inactive)
CC(C)c1ccc(S(=O)(=O)N2CCN(CCC(=O)Nc3ccc(N(C)C)cc3)CC2)cc1	100	93% (inactive)	100% (inactive)	66.8% (inactive)	60.6% (inactive)	40.2% (inactive)	20.4	60.6	-3.29% (inactive)	-4.67% (inactive)
Cc1nn(-c2ccc(F)cc2)c2sc(C(=O)OCC(=O)N3CCC(C)CC3)cc12	93	102% (inactive)	93% (inactive)	76.8% (inactive)	102% (inactive)	9.16% (inactive)	92.6	102	-3.87% (inactive)	-5.81% (inactive)
CC(C)C1C2=C(CC(C)(C)CC2=O)ON1c1ccccc1 (stereo not given)	90	90% (inactive)	90% (inactive)	95.8% (inactive)	93% (inactive)	-2.63% (inactive)	95.7	93	-1.6% (inactive)	-0.48% (inactive)
O=C(c1cnsn1)N1CCN(c2ccccn2)CC1	122	75% (inactive)	122% (inactive)	100% (inactive)	102% (inactive)	10.7% (inactive)	91.7	102	-0.66% (inactive)	-5.87% (inactive)
Cc1nc2ccccc2cc1C(=O)NCc1ccco1	130	90% (inactive)	130% (inactive)	91.3% (inactive)	93.3% (inactive)	8.23% (inactive)	85.1	93.3	-4.93% (inactive)	7.42% (inactive)
CN1C(=O)CCC1(O)c1ccccc1 (stereo not given)	89	98% (inactive)	89% (inactive)	116% (inactive)	92.3% (inactive)	0.975% (inactive)	91.3	92.3	0.91% (inactive)	-8.17% (inactive)
C=CCn1c2ccccc2c2nnc(SCC(=O)NC(C(=O)OC)C(C)C)nc21 (stereo not given)	112	96% (inactive)	112% (inactive)	83.5% (inactive)	76.8% (inactive)	2.25% (inactive)	74.5	76.8	-3.12% (inactive)	-4.26% (inactive)
Cc1cc(-n2c(C)cc(C(=O)CSc3nc4ccccc4c(=O)n3Cc3ccco3)c2C)no1	105	83.5% (inactive)	105% (inactive)	92.2% (inactive)	93.8% (inactive)	4.09% (inactive)	89.7	93.8	-6.8% (inactive)	-1.43% (inactive)
Cn1cnnc1SCC(=O)NCc1cccc(C(F)(F)F)c1	88	97.5% (inactive)	88% (inactive)	102% (inactive)	94.3% (inactive)	0.52% (inactive)	93.8	94.3	-5.53% (inactive)	-1.43% (inactive)
CCOC(=O)c1[nH]cc(-c2ccccc2)c1N1CCOCC1	92.5	89.5% (inactive)	92.5% (inactive)	98% (inactive)	94.7% (inactive)	9.26% (inactive)	85.5	94.7	-2.5% (inactive)	0.55% (inactive)
CCOC(=O)N1CCN(S(=O)(=O)c2ccc(Br)s2)CC1	103	112% (inactive)	103% (inactive)	100% (inactive)	94.4% (inactive)	7.92% (inactive)	86.5	94.4	-3.03% (inactive)	2.95% (inactive)
Cc1ccccc1-c1nc(CS(=O)(=O)CC(=O)NCc2ccc3c(c2)OCO3)c(C)o1	99	89% (inactive)	99% (inactive)	87.3% (inactive)	87.8% (inactive)	2.28% (inactive)	85.5	87.8	-4.53% (inactive)	3.61% (inactive)
CS(=O)(=O)c1ccc2nc(NC(=O)C3C4C=CC(C4)C3C(=O)O)sc2c1 (stereo not given)	96	154% (inactive)	96% (inactive)	101% (inactive)	104% (inactive)	13.3% (inactive)	90.3	104	-2.5% (inactive)	-12.8% (inactive)
COc1cccc(-c2cc(C(=O)Nc3cc(OC)c(OC)c(OC)c3)no2)c1	106	99.5% (inactive)	106% (inactive)	57.5% (inactive)	16.6% (active)	-72% (inactive)	88.6	16.6	-4.59% (inactive)	-3.11% (inactive)
COc1ccc(-c2ccc(-c3nnc(-c4ccncc4)o3)cc2)cc1	130	103% (inactive)	130% (inactive)	119% (inactive)	96.3% (inactive)	6.73% (inactive)	89.5	96.3	-5.87% (inactive)	0% (inactive)
